Results on 3 compounds are retold here after ChEMBL document CHEMBL5705901, “Exploiting selective BCL-2 family inhibitors to dissect cell survival dependencies and define improved strategies for cancer therapy” (Sci Transl Med, 2015).

Calls of active or inactive are those of the source. The calls are words filed in the database; no cut-off is given here.

One data set deals with HCC1806. Description: Induction of apoptosis in human HCC1806 cells assessed as accumulation of cells with sub-G0-G1 DNA content at 1 uM incubated for 48 hrs in presence of docetaxel by flow cytometric analysis. The format is functional, cell-based.
In the next data set the test system is MDA-MB-468. Description: Induction of apoptosis in human MDA-MB-468 cells assessed as accumulation of cells with sub-G0-G1 DNA content at 1 uM incubated for 48 hrs in presence of docetaxel by flow cytometric analysis. The format is functional, cell-based.
In another data set the test system is HCC1395. Description: Induction of apoptosis in human HCC1395 cells assessed as accumulation of cells with sub-G0-G1 DNA content at 1 uM incubated for 48 hrs in presence of docetaxel by flow cytometric analysis. The format is functional, cell-based.
A short description of data set [1]: Antagonistic antiproliferative activity against […] (unknown origin) cells assessed as reduction in cell viability by measuring bliss sum score incubated for 72 hrs in presence of docetaxel by CellTiter-Glo cell vaibility assay. Type of data set: functional.
The subject of the next data set is OVCAR-4. Description: Antagonistic antiproliferative activity against human OVCAR-4 cells assessed as reduction in cell viability by measuring bliss sum score incubated for 72 hrs in presence of docetaxel by CellTiter-Glo cell vaibility assay. The format is functional.
In another data set the test system is DU-4475. Put plainly: Synergistic antiproliferative activity against human DU-4475 cells assessed as reduction in cell viability by measuring bliss sum score incubated for 72 hrs in presence of docetaxel by CellTiter-Glo cell vaibility assay. Type of data set: functional.
In the next data set the test system is HCC1937. Put plainly: Synergistic antiproliferative activity against human HCC1937 cells assessed as reduction in cell viability by measuring bliss sum score incubated for 72 hrs in presence of docetaxel by CellTiter-Glo cell vaibility assay. The format is functional.
Another data set has as its system OVCAR-8. Description: Synergistic antiproliferative activity against human OVCAR-8 cells assessed as reduction in cell viability by measuring bliss sum score incubated for 72 hrs in presence of docetaxel by CellTiter-Glo cell vaibility assay. The format is functional.
The subject of data set [2] is A549. Description: Synergistic antiproliferative activity against human A549 cells assessed as reduction in cell viability by measuring bliss sum score incubated for 72 hrs in presence of docetaxel by CellTiter-Glo cell vaibility assay. Type of data set: functional.
The next data set deals with NCI-H146. Put plainly: Induction of apoptosis in Bcl-xl dependent human NCI-H146 cells assessed as accumulation of caspase-dependent sub G0-G1 DNA content upto 5000 nM incubated for 24 hrs by fluorescence-activated cell sorting analysis. Type of data set: functional, cell-based. In short, it runs like this:
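NCI-H146 cells were preincubated for 1 h with or without the caspase inhibitor Z-VAD-fmk (75 μM). They were then exposed to increasing concentrations for 24 h. Sub-G0-G1 DNA content was measured by fluorescence-activated cell sorting.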

The next data set deals with NCI-H1650. Description: Synergistic antitumor activity against human NCI-H1650 cells xenografted in SCID-bg mouse assessed as tumor growth delay at 25 mg/kg, po coadministered with docetaxel once daily for 14 days relative to control. The format is functional. The settings on record: time 14 day. In short, it runs like this: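 Xenografts dosed with oral inhibitor plus intravenous docetaxel. TGImax = 100(1 − Tv/Cv), from mean treated and control tumor volumes; TGD = 100(T/C − 1), from median times to reach 1 cm3. Group size 5 mice (NCI-H747, A549-FP3, EBC-1, OVCAR-5), 8 (NCI-H358), 10 (NCI-H1650).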

The test system of the next data set is MOLT-4. Description: Antitumor activity against human MOLT-4 cells xenografted in SCID-bg mouse assessed as tumor regression at 25 mg/kg, po administered twice a day for 14 days. The format is functional, organism-based. The following applies: time 14.0 day. The procedure, abridged: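 Mice bearing Molt-4 T-ALL xenografts, dosed alongside a vehicle control group. Each point on the growth curve is the mean volume of 10 tumours, with SD.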

The nature of data set [3]: Toxicity in po dosed SCID-bg mouse assessed as body weight loss in presence of docetaxel relative to control. The settings on record: in vivo. Type of data set: organism-based.
A short description of data set [4]: Toxicity in Sprague-Dawley rat assessed as inhibition of granulopoiesis by measuring reduction in neutrophil count at 7 mg/kg, po administered daily for 5 days measured on day 6 in presence of docetaxel by microscopic analysis relative to control. The format is organism-based. The following applies: in vivo, 144 h, time 6 day. In short, it runs like this: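 Male Sprague-Dawley rats, n = 10 per group: docetaxel 5 mg/kg i.v. once, or oral inhibitor daily for 5 days (30, 50 or 7 mg/kg depending on agent), alone or combined with docetaxel, against vehicles. Total neutrophil and platelet counts in blood collected on day 6; Tukey-Kramer test versus vehicle.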

The subject of data set [5] is A549. Description: Antitumor activity against 3 times passaged human A549 cells xenografted in po dosed SCID mouse assessed as tumor growth delay relative to control. Type of data set: functional.
The next data set has as its system MDA-MB-231. Description: Antitumor activity against LC3 positive human MDA-MB-231 cells xenografted in SCID mouse assessed as tumor growth delay at 25 mg/kg, po administered daily for 14 days relative to control. The format is functional. The following applies: time 14 day. The procedure, abridged: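 MDA-MB-231 LC3 metastatic breast cancer xenograft, 10 mice per group, with a vehicle control. Dosing: oral agent 25 mg/kg daily for 14 days; docetaxel 7.5 mg/kg iv once; combination gives both regimens. Mean tumor volumes tracked. TGImax = 100(1 − Tv/Cv) from mean treated vs control volumes. TGD = 100(T/C − 1) from median times to reach 1 cm3.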

Data set [6] in a line: Toxicity in po dosed SCID mouse assessed as body weight loss relative to control. The settings on record: in vivo. Type of data set: organism-based.
A short description of data set [7]: Toxicity in po dosed SCID-bg mouse assessed as tolerance in presence of docetaxel. Type of data set: organism-based. The following applies: in vivo.

Regarding `CC1(C)CCC(c2ccc(Cl)cc2)=C(CN2CCN(c3ccc(C(=O)NS(=O)(=O)c4ccc(N[C@H](CCN5CCOCC5)CSc5ccccc5)c(S(=O)(=O)C(F)(F)F)c4)cc3)CC2)C1` [NAVITOCLAX], the result in the data set on HCC1806, with MDA-MB-468 and in the data set with HCC1395 was Active.
Turning to `CN(C)CC#Cc1ccc(OCCCc2sc(N3CCc4cccc(C(=O)Nc5nc6ccccc6s5)c4C3)nc2C(=O)O)c(F)c1` [A-1155463], the Activity_index is reported as -269 in data set [1]; -129 in the data set on OVCAR-4; 229 in the data set with DU-4475; 332 with HCC1937; 159 in the data set with OVCAR-8; 137 in the data set with A549 [2]. In addition, in the data set on NCI-H146, the result was Active.
As to `Cc1c(-c2ccc(N3CCc4cccc(C(=O)Nc5nc6ccccc6s5)c4C3)nc2C(=O)O)cnn1CC12CC3CC(CC(C3)C1)C2`, the Activity in the data set with NCI-H1650 is 170%; in [3], < 9%; in data set [4], “Toxic”; with A549 [5], 108%; in the data set on MDA-MB-231 it was 55%; in data set [6], < 9%. Also, the Activity result in data set [7] is recorded as “Non-Toxic”. In addition, the outcome with MOLT-4 was Active.
